Here are results for 36 compounds from ChEMBL document CHEMBL1125290, “Bis basic substituted diaminobenzobisthiazoles as potential antiarthritic agents” (1992).

Type in all cases: functional
For test [1], the species on record is Rattus norvegicus. As to the kind of experiment: Antiinflammatory activity in D-adjuvant induced arthritis in rat measured by the change in body weight. Also noted: concentration or dose not given beside the values.
Test [2] deals with Rattus norvegicus. As to the kind of experiment: Antiinflammatory activity against carrageenan induced rat paw edema (CPE), dosed orally. An outline of the steps: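 Male Sprague–Dawley rats (150 ± 10 g), five per group. Compound or vehicle given orally in 0.5% methylcellulose 1 h before subplantar injection of 0.1 mL 1% carrageenan in saline into the right hind paw. Paw volume measured by mercury displacement before dosing and 3 h after carrageenan; the difference is the edema volume. ANOVA with Dunnett's t test.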
For orientation: Carrageenan injected into the paw causes an acute inflammation.

Test [3] deals with Rattus norvegicus. As to the kind of experiment: Antiinflammatory activity against D-adjuvant arthritis in injected rat paw at the dose of 200 mg/kg by oral administration.
Test [4] deals with Rattus norvegicus. Nature of the test: Antiinflammatory activity against D-adjuvant arthritis in uninjected rat paw at the dose of 200 mg/kg by oral administration.
Test [5] concerns Rattus norvegicus. As to the kind of experiment: Antiinflammatory activity against D-adjuvant arthritis in uninjected rat paw at the dose of 50 mg/kg by oral administration. An outline of the steps:
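Rat developing adjuvant arthritis screen with oral dosing on a prophylactic protocol. Percent change in body weight versus untreated animals was recorded as a preliminary toxicity sign. Significance was assessed against controls by two-tailed Student's t test, p < 0.05.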

Test [6] deals with Rattus norvegicus. As to the kind of experiment: Antiinflammatory activity against D-adjuvant arthritis in injected rat paw at the dose of 50 mg/kg by oral administration.

The term Inhibition denotes the drop in the measured response relative to a control, in per cent. As a reminder, the inhibition in vivo is the change of the read-out against control, counted positive when it falls. Consider `Nc1nc2c(Br)c3nc(N)sc3cc2s1`, for which the Activity in the test listed under Rattus norvegicus [1] is on record as 10%. Besides, the Inhibition in the test on Rattus norvegicus [2] is 33%. In addition, the inhibition in vivo at 200 mg/kg in the test on Rattus norvegicus [3] turned out to be 47%; with Rattus norvegicus [4], 37%.
As for `N#Cc1c2sc(N)nc2c(Cl)c2nc(N)sc12`, in the test listed under Rattus norvegicus [1], the Activity is recorded as 3%. The Inhibition in the test with Rattus norvegicus [2] is 7%. For the same compound, the inhibition in vivo at 200 mg/kg in the test on Rattus norvegicus [3] was found to be 47%; in the test on Rattus norvegicus [4] it was 37%.
As to `CCC1CCCCN1CC(=O)Nc1nc2cc3nc(NC(=O)CN4CCCCC4CC)sc3cc2s1` (centres undefined), the Activity in the test filed under Rattus norvegicus [1] is -1%. Besides, the Inhibition in the test with Rattus norvegicus [2] was determined as 12%. For the same compound, the figures for the inhibition in vivo at 200 mg/kg in the test on Rattus norvegicus [3] and with Rattus norvegicus [4] were 34% and 65%, respectively.
Take `CC1CCN(CC(=O)Nc2nc3cc4nc(NC(=O)CN5CCC(C)CC5)sc4cc3s2)CC1`: the Activity in the test filed under Rattus norvegicus [1] was -26%. This compound also showed an Inhibition in the test with Rattus norvegicus [2] of 20%. The inhibition in vivo at 50 mg/kg in the test on Rattus norvegicus [5] was 100%; in the test on Rattus norvegicus [6], 70%.
Consider `CCN(CC)CC(=O)N(C)c1nc2cc3nc(N(C)C(=O)CN(CC)CC)sc3cc2s1.Cl.Cl`, for which the Activity in the test listed under Rattus norvegicus [1] is recorded as -16%. In addition, in the test with Rattus norvegicus [2], the Inhibition is 16%. Further, the values for the inhibition in vivo at 50 mg/kg with Rattus norvegicus [5] and in the test with Rattus norvegicus [6] were 16% and 0%, respectively.
For `O=C(CN1CCNCC1)Nc1nc2cc3nc(NC(=O)CN4CCNCC4)sc3cc2s1`, in the test filed under Rattus norvegicus [1], the Activity was -9%. Also, the Inhibition with Rattus norvegicus [2] amounted to 19%. In addition, the inhibition in vivo at 50 mg/kg in the test on Rattus norvegicus [5] stood at 27%; in the test on Rattus norvegicus [6], 31%.
Taken in the same sequence, the figures for `O=C(CNc1ccccc1)Nc1nc2cc3nc(NC(=O)CNc4ccccc4)sc3cc2s1` were -11%, 0%, 0% and 0%.
For `CCN(CC)CC(=O)N(CC)c1nc2cc3nc(N(CC)C(=O)CN(CC)CC)sc3c(Br)c2s1`, the Activity in the test filed under Rattus norvegicus [1] is -16%. This compound also registered an Inhibition in the test on Rattus norvegicus [2] of 16%. Besides, the inhibition in vivo at 50 mg/kg in the test on Rattus norvegicus [5] and with Rattus norvegicus [6] was 0% each time.
Turning to `CCOCCN(CCOCC)CC(=O)Nc1nc2cc3nc(NC(=O)CN(CCOCC)CCOCC)sc3cc2s1`, the Activity in the test filed under Rattus norvegicus [1] is 0%. For the same compound, the Inhibition in the test with Rattus norvegicus [2] is 0%. For the same compound, the inhibition in vivo at 50 mg/kg in the test on Rattus norvegicus [5] stood at 21%; in the test with Rattus norvegicus [6] it was 16%.
Consider `CCN(CC)CC(=O)Nc1nc2c(s1)c(OC)c(Cl)c1nc(NC(=O)CN(CC)CC)sc12`, for which the Activity in the test filed under Rattus norvegicus [1] is on record as -11%. This compound also registered an Inhibition in the test on Rattus norvegicus [2] of 17%. Further, the inhibition in vivo at 50 mg/kg came to 8% in the test on Rattus norvegicus [5] and 38% in the test with Rattus norvegicus [6].
Regarding `CCNC(=O)Nc1nc2cc3nc(NC(=O)NCC)sc3cc2s1`, in the test filed under Rattus norvegicus [1], the Activity is -1%. In addition, the Inhibition with Rattus norvegicus [2] is listed as 6%. Besides, the inhibition in vivo at 50 mg/kg in the test with Rattus norvegicus [5] amounted to 15%; with Rattus norvegicus [6] it was 0%.
Taken in the same sequence, the figures for `CCN(CC)CC(=O)N(C)c1nc2c(ccc3sc(N(C)C(=O)CN(CC)CC)nc32)s1` were 4%, 21%, 34% and 0%.
`COc1cc2nc(N)sc2c2nc(N)sc12`: in the test listed under Rattus norvegicus [1], the Activity is on record as -29%. The compound also returned an Inhibition in the test with Rattus norvegicus [2] of 43%. Besides, the inhibition in vivo at 50 mg/kg in the test with Rattus norvegicus [5] is 35%; in the test on Rattus norvegicus [6], 34%.
Take `CCN(CC)CC(=O)Nc1nc2cc3nc(NC(=O)CN(CC)CC)sc3c(Br)c2s1`: the Activity in the test listed under Rattus norvegicus [1] is listed as -45%. This compound also had an Inhibition with Rattus norvegicus [2] of 0%. For the same compound, the inhibition in vivo at 50 mg/kg with Rattus norvegicus [5] came to 100%; with Rattus norvegicus [6] it was 80%.
For `CCN(CC)CC(=O)Nc1nc2cc3nc(NC(=O)CN4CCCCC4)sc3cc2s1`, the Activity in the test filed under Rattus norvegicus [1] was -14%. Further, in the test with Rattus norvegicus [2], the Inhibition turned out to be 20%. Moreover, the figures for the inhibition in vivo at 50 mg/kg in the test on Rattus norvegicus [5] and in the test with Rattus norvegicus [6] were 58% and 50%, respectively.
With `O=C(CNC1CCCCCC1)Nc1nc2cc3nc(NC(=O)CNC4CCCCCC4)sc3cc2s1`, the Activity in the test filed under Rattus norvegicus [1] is recorded as 1%. Besides, the Inhibition in the test with Rattus norvegicus [2] was determined as 0%. Further, the inhibition in vivo at 50 mg/kg with Rattus norvegicus [5] is 59%; with Rattus norvegicus [6], 6%.
In the case of `CCOC(=O)c1c2sc(N)nc2cc2nc(N)sc12`, the Activity in the test listed under Rattus norvegicus [1] is listed as -14%. In the test on Rattus norvegicus [2], this compound gave an Inhibition of 2%. Further, the inhibition in vivo at 50 mg/kg with Rattus norvegicus [5] amounted to 0%; in the test with Rattus norvegicus [6] it was 23%.
Taken in the same sequence, the figures for `O=C(CN1CCN(c2ccccc2)CC1)Nc1nc2cc3nc(NC(=O)CN4CCN(c5ccccc5)CC4)sc3cc2s1` were 1%, 0%, 56% and 40%.
As to `CCOC(=O)c1c2sc(NC(=O)CN(CC)CC)nc2c(C)c2nc(NC(=O)CN(CC)CC)sc12`, the Activity in the test filed under Rattus norvegicus [1] is reported as -12%. This compound also registered an Inhibition in the test on Rattus norvegicus [2] of 35%. Also, the results for the inhibition in vivo at 50 mg/kg in the test on Rattus norvegicus [5] and in the test on Rattus norvegicus [6] were 50% and 15%, respectively.
Taken in the same sequence, the figures for `CCOC(=O)C1CCCCN1CC(=O)Nc1nc2cc3nc(NC(=O)CN4CCCCC4C(=O)OCC)sc3cc2s1` (centres undefined) were -16%, 20%, 0% and 6%.
On the same counts, the results for `CN(CC(=O)Nc1nc2cc3nc(NC(=O)CN(C)C4CCCCCCC4)sc3cc2s1)C1CCCCCCC1` are -3%, 0%, 29% and 22%.
Taken in the same sequence, the figures for `CN(C)CC(=O)Nc1nc2cc3nc(NC(=O)CN(C)C)sc3cc2s1` were -37%, 8%, 81% and 1%.
Regarding `Cc1c2nc(N)sc2c(C(=O)[O-])c2sc(N)nc12.[Na+]`, the Activity in the test listed under Rattus norvegicus [1] was -15%. In the test on Rattus norvegicus [2], the Inhibition amounted to 22%. Further, the inhibition in vivo at 50 mg/kg was determined as 0% in the test on Rattus norvegicus [5] and 7% with Rattus norvegicus [6].
For `CC1CC(C)CN(CC(=O)Nc2nc3cc4nc(NC(=O)CN5CC(C)CC(C)C5)sc4cc3s2)C1` (centres undefined), the Activity in the test listed under Rattus norvegicus [1] is on record as -3%. Moreover, in the test on Rattus norvegicus [2], the Inhibition is 15%. Further, the inhibition in vivo at 50 mg/kg turned out to be 11% in the test on Rattus norvegicus [5] and 29% with Rattus norvegicus [6].
Taken in the same sequence, the figures for `Cl.Cl.O=C(CN1CCOCC1)Nc1nc2cc3nc(NC(=O)CN4CCOCC4)sc3cc2s1` were -21%, 17%, 21% and 18%.
For `O=C(CN1CCN(c2ccc(F)cc2)CC1)Nc1nc2cc3nc(NC(=O)CN4CCN(c5ccc(F)cc5)CC4)sc3cc2s1`, the Activity in the test listed under Rattus norvegicus [1] came to 12%. In the test on Rattus norvegicus [2], this compound came in with an Inhibition of 11%. Further, the inhibition in vivo at 50 mg/kg amounted to 79% in the test with Rattus norvegicus [5] and 41% in the test on Rattus norvegicus [6].
As for `CCN(CC)CC(=O)Nc1nc2c(ccc3nc(NC(=O)CN(CC)CC)sc32)s1.Cl.Cl`, the Activity in the test filed under Rattus norvegicus [1] is recorded as -20%. In the test on Rattus norvegicus [2], this compound displayed an Inhibition of 0%. The inhibition in vivo at 50 mg/kg in the test on Rattus norvegicus [5] worked out at 36%; in the test on Rattus norvegicus [6], 2%.
Turning to `CC1CN(CC(=O)Nc2nc3cc4nc(NC(=O)CN5CC(C)NCC5C)sc4cc3s2)C(C)CN1.Cl.Cl.Cl.Cl` (centres undefined), the Activity in the test filed under Rattus norvegicus [1] is on record as -6%. Besides, in the test on Rattus norvegicus [2], the Inhibition worked out at 0%. The inhibition in vivo at 50 mg/kg in the test with Rattus norvegicus [5] and in the test with Rattus norvegicus [6] was 0% in each case.
In the case of `O=C(CN1CCCCC1CC1CCCCC1)Nc1nc2cc3nc(NC(=O)CN4CCCCC4CC4CCCCC4)sc3cc2s1` (centres undefined), in the test listed under Rattus norvegicus [1], the Activity worked out at 1%. The Inhibition with Rattus norvegicus [2] is 0%. Moreover, the inhibition in vivo at 50 mg/kg in the test with Rattus norvegicus [5] and in the test with Rattus norvegicus [6] was 0% in each case.
Turning to `CCN(CC)CC(=O)Nc1nc2cc3nc(NC(=O)CN(CC)CC)sc3c(OC)c2s1`, in the test filed under Rattus norvegicus [1], the Activity was found to be 10%. This compound came in with an Inhibition in the test on Rattus norvegicus [2] of 17%. Also, the inhibition in vivo at 50 mg/kg in the test on Rattus norvegicus [5] worked out at 0%; with Rattus norvegicus [6], 19%.
In the case of `CCN(CC)CCCC(C)Nc1nc2cc3nc(NC(C)CCCN(CC)CC)sc3cc2s1` (centres undefined), the Activity in the test listed under Rattus norvegicus [1] is -17%. Further, the Inhibition in the test on Rattus norvegicus [2] is on record as 0%. The inhibition in vivo at 50 mg/kg in the test on Rattus norvegicus [5] and with Rattus norvegicus [6] was 0% throughout.
With `CCN(CC)CC(=O)Nc1nc2c(C)c3nc(NC(=O)CN(CC)CC)sc3c(Cl)c2s1`, the Activity in the test filed under Rattus norvegicus [1] is recorded as -37%. This compound also had an Inhibition in the test with Rattus norvegicus [2] of 18%. Also, the figures for the inhibition in vivo at 50 mg/kg in the test with Rattus norvegicus [5] and in the test on Rattus norvegicus [6] were 16% and 42%, respectively.
Consider `CC(=O)c1ccc(N2CCN(CC(=O)Nc3nc4cc5nc(NC(=O)CN6CCN(c7ccc(C(C)=O)cc7)CC6)sc5cc4s3)CC2)cc1`, for which the Activity in the test listed under Rattus norvegicus [1] is on record as -7%. Moreover, the Inhibition with Rattus norvegicus [2] was 40%. The inhibition in vivo at 50 mg/kg in the test on Rattus norvegicus [5] and in the test with Rattus norvegicus [6] was 0% in each case.
With `CCN(CC)CC(=O)Nc1nc2c(Cl)c3nc(NC(=O)CN(CC)CC)sc3c(-c3ccccc3)c2s1`, the Activity in the test filed under Rattus norvegicus [1] is -6%. Also, the Inhibition in the test on Rattus norvegicus [2] is 35%. Further, the values for the inhibition in vivo at 50 mg/kg in the test with Rattus norvegicus [5] and in the test with Rattus norvegicus [6] were 7% and 13%, respectively.
Regarding `O=C(CNC1CCCCC1)Nc1nc2cc3nc(NC(=O)CNC4CCCCC4)sc3cc2s1`, the Activity in the test listed under Rattus norvegicus [1] was 8%. In the test on Rattus norvegicus [2], this compound displayed an Inhibition of 20%. For the same compound, the inhibition in vivo at 50 mg/kg in the test with Rattus norvegicus [5] came to 59%; in the test on Rattus norvegicus [6] it was 3%.
Taken in the same sequence, the figures for `CC1CCCC1NCC(=O)Nc1nc2cc3nc(NC(=O)CNC4CCCC4C)sc3cc2s1` (centres undefined) were -22%, 36%, 0% and 0%.
